Measured values from ChEMBL document CHEMBL2163234, “Design and characterization of optimized adenosine A₂A/A₁ receptor antagonists for the treatment of Parkinson's disease” (J Med Chem, 2012).
Active and inactive are the calls of the source. The calls are words filed in the database; no cut-off is given here.

What was measured:
Mus musculus [1] = experiment: Reversal of haloperidol-induced catalepsy in BALB/c mouse assessed as time duration of anticataleptic activity mouse at 10 mg/kg, po; assay type: functional
Method in brief: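 Duration study: fasted male Balb/c mice are dosed with haloperidol 1 mg/kg sc, then drug 10 mg/kg po in 0.5% methylcellulose. Bar-test catalepsy time (max 60 s) is measured repeatedly at 30 min and at 1, 2 and 4 h after dosing. n = 8 per group; mean ± SEM; Dunnett test.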

Mus musculus [2] = experiment: Reversal of haloperidol-induced catalepsy in BALB/c mouse at 10 mg/kg, po measured 1 hr post dose; assay type: functional
Method in brief: (§1)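 Fasted male Balb/c mice receive haloperidol 1 mg/kg sc in 0.3% tartaric acid/saline, then drug po in 0.5% methylcellulose 30 min later (0.1–10.0 mg/kg, or 10 mg/kg as % reversal). At 1 h post-dose, forepaws are placed on a bar 3.5 cm high and time in cataleptic position is recorded (max 60 s). Blinded; n = 8–12; mean ± SEM; Dunnett test.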

Adenosine receptor A2a = Adenosine receptor A2a (Homo sapiens, UniProt P29274); experiment: Antagonist activity at human Adenosine receptor A2a assessed as inhibition of cAMP production; assay type: functional
Adenosine receptor A1 = target: T1, Adenosine receptor A1 (Homo sapiens, UniProt P30542); experiment: Antagonist activity at human Adenosine receptor A1 assessed as inhibition of cAMP production; assay type: functional
T1 sequence (P30542 whole entry): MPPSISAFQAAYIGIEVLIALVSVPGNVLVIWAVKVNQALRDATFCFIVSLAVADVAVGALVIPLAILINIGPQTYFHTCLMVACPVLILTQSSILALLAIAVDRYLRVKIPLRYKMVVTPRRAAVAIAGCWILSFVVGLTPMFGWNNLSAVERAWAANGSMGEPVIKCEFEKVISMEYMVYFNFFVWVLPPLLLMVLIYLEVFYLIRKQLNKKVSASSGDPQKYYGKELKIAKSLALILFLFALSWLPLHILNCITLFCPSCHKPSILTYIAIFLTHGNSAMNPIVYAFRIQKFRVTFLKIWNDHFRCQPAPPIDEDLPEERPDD

[3] = Clearance in cynomolgus monkey at 2 mg/kg, iv and 10 mg/kg, po administered as single dose; assay type: ADME, organism-based, Macaca fascicularis; conditions: in vivo
Method in brief: (§2)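 Fasted animals (male Sprague-Dawley rats, male Balb/c mice, male and female cynomolgus monkeys) received a single iv dose or oral 10 mg/kg in 0.5% methylcellulose. Blood came from 3–4 animals per time point by orbital sinus (rats) or cardiac puncture (mice), or serially by venipuncture (monkeys). Plasma was acetonitrile-precipitated and analysed by LC-MS/MS (LOQ 0.7–2 ng/mL), with noncompartmental analysis.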

[4] = Oral bioavailability in BALB/c mouse at 10 mg/kg administered as single dose; assay type: ADME, organism-based; conditions: in vivo; method in brief: as §2
[5] = Cmax in cynomolgus monkey plasma at 10 mg/kg, po administered as single dose; assay type: ADME, organism-based, Macaca fascicularis; set-up: dose 10 mg/kg, route oral; method in brief: as §2
[6] = Terminal half life in Sprague-Dawley rat at 10 mg/kg, po administered as single dose; assay type: ADME, organism-based; set-up: dose 10 mg/kg, route oral; conditions: in vivo, read-out: beta t1/2 (converted); method in brief: as §2
[7] = Oral bioavailability in cynomolgus monkey at 10 mg/kg administered as single dose; assay type: ADME, organism-based, Macaca fascicularis; conditions: in vivo; method in brief: as §2
[8] = Clearance in Sprague-Dawley rat at 2 mg/kg, iv and 10 mg/kg, po administered as single dose; assay type: ADME, organism-based; conditions: in vivo; method in brief: as §2
[9] = Volume of distribution at steady state in Sprague-Dawley rat at 2 mg/kg, iv administered as single dose; assay type: ADME, organism-based; set-up: dose 2 mg/kg, route intravenous; conditions: in vivo, read-out: Vdss; method in brief: as §2
Rattus norvegicus [10] = experiment: Reversal of haloperidol-induced catalepsy in po dosed Sprague-Dawley rat dosed 60 mins before haloperidol challenge and measured 1 hr post dose; assay type: functional; conditions: for minimal effective dose: read-out: MED
[11] = Oral bioavailability in Sprague-Dawley rat at 10 mg/kg administered as single dose; assay type: ADME, organism-based; conditions: in vivo; method in brief: as §2
[12] = Clearance in BALB/c mouse at 2 mg/kg, iv and 10 mg/kg, po administered as single dose; assay type: ADME, organism-based; conditions: in vivo; method in brief: as §2
[13] = Half life in BALB/c mouse at 10 mg/kg, po administered as single dose; assay type: ADME, organism-based; set-up: dose 10 mg/kg, route oral; conditions: in vivo; method in brief: as §2
Mus musculus [14] = experiment: Reversal of haloperidol-induced catalepsy in po dosed BALB/c mouse measured 1 hr post dose; assay type: functional; conditions: for minimal effective dose: read-out: MED; method in brief: as §1
[15] = Cmax in Sprague-Dawley rat plasma at 10 mg/kg, po administered as single dose; assay type: ADME, organism-based; set-up: dose 10 mg/kg, route oral; method in brief: as §2
Rattus norvegicus [16] = experiment: Antiparkinsonian activity in Sprague-Dawley rat 6-OHDA lesion model assessed as potentiation of 10 mg/kg, po L-DOPA-induced increase in number of contralateral rotations dosed orally 6 weeks post OHDA-challenge; assay type: functional; conditions: 1008 h, read-out: MED
Method in brief: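 Rats lesioned unilaterally in the medial forebrain bundle with 6-OHDA 12 μg were selected by apomorphine rotation (≥125 turns/h). Each rat serves as its own control, with randomized session days. Drug 0.1–10.0 mg/kg po (20% HPβCD) is given and followed 60 min later by L-DOPA 10 mg/kg po plus carbidopa, with rotations recorded over 120 min. Total contralateral turns reported; n = 16; Tukey test.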

[17] = Volume of distribution at steady state in cynomolgus monkey at 2 mg/kg, iv administered as single dose; assay type: ADME, organism-based, Macaca fascicularis; set-up: dose 2 mg/kg, route intravenous; conditions: in vivo, read-out: Vdss; method in brief: as §2
Rattus norvegicus [18] = experiment: Antiparkinsonian activity in Sprague-Dawley rat 6-OHDA lesion model assessed as increase in number of contralateral rotations dosed orally 6 weeks post OHDA-challenge; assay type: functional, organism-based
Method in brief: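 Rats receive 6-OHDA 12 μg unilaterally into the medial forebrain bundle. Inclusion required ≥125 contralateral rotations in 1 h after apomorphine 0.05 mg/kg sc. Design is within-subject, with drug 0.1–10.0 mg/kg po in 20% HPβCD after 30 min acclimation. Contralateral 360° turns are counted by a tethered optical sensor for 60 min. Mean ± SEM, n = 16, Tukey test.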

[19] = Cmax in Sprague-Dawley rat brain at 2 mg/kg, iv and 10 mg/kg, po administered as single dose; assay type: ADME, organism-based
Method in brief: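 Tissue distribution: fasted male Sprague-Dawley rats get 10 mg/kg po in 0.5% methylcellulose. Four rats per time point are euthanized, and brain is weighed, homogenized in methanol, evaporated and reconstituted. Blood and plasma are acetonitrile-treated. Drug levels are measured by LC-MS/MS.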

[20] = Terminal half life in cynomolgus monkey at 10 mg/kg, po administered as single dose; assay type: ADME, organism-based, Macaca fascicularis; set-up: dose 10 mg/kg, route oral; conditions: in vivo, read-out: beta t1/2 (converted); method in brief: as §2
Rattus norvegicus [21] = experiment: Antiparkinsonian activity in Wistar rat assessed as reversal of reserpine-induced akinesia administered orally 18 hrs before reserpine challenge and measured 60 mins post dose by spontaneous locomotor activity assay; conditions: for minimal effective dose: po, read-out: MED
[22] = Volume of distribution at steady state in BALB/c mouse at 2 mg/kg, iv administered as single dose; assay type: ADME, organism-based; set-up: dose 2 mg/kg, route intravenous; conditions: in vivo, read-out: Vdss; method in brief: as §2
[23] = Cmax in BALB/c mouse plasma at 10 mg/kg, po administered as single dose; assay type: ADME, organism-based; set-up: dose 10 mg/kg, route oral; method in brief: as §2
Rattus norvegicus [24] = experiment: Reversal of haloperidol-induced catalepsy in Sprague-Dawley rat assessed as time duration of anticataleptic activity at 1 mg/kg, po dosed 60 mins before haloperidol challenge and measured post dose
Mus musculus [25] = experiment: Antiparkinsonian activity in CF-1 mouse assessed as reversal of reserpine-induced akinesia administered orally 18 hrs before reserpine challenge and measured 60 mins post dose by spontaneous locomotor activity assay; conditions: CF-1, po, read-out: MED
[26] = Clearance in cynomolgus monkey at 1 mg/kg, iv and 10 mg/kg, po administered as single dose; assay type: ADME, organism-based, Macaca fascicularis; conditions: in vivo; method in brief: as §2
Rattus norvegicus [27] = experiment: Reversal of haloperidol-induced catalepsy in Sprague-Dawley rat at 10 mg/kg, po dosed 60 mins before haloperidol challenge and measured 1 to 4 hrs post dose; assay type: functional, organism-based; set-up: dose 10 mg/kg
[28] = Volume of distribution at steady state in cynomolgus monkey at 1 mg/kg, iv administered as single dose; assay type: ADME, organism-based, Macaca fascicularis; set-up: dose 1 mg/kg, route intravenous; conditions: in vivo, read-out: Vdss; method in brief: as §2

Chain of Adenosine receptor A2a (P29274 whole entry): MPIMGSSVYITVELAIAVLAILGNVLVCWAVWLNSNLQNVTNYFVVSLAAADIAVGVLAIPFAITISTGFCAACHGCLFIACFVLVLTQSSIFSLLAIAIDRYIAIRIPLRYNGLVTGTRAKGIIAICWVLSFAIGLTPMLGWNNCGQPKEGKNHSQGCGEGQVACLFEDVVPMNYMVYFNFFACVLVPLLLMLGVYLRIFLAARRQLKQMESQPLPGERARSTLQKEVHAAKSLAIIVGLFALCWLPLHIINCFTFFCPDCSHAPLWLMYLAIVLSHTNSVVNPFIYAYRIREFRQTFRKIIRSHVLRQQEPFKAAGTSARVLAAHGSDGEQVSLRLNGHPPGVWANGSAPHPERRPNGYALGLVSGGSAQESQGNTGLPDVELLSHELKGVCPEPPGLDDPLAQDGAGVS

N#Cc1cncc(Cc2ccc3c(c2)-c2nc(N)nc(-c4ccccc4)c2C3=O)c1
Time (Mus musculus [1]): 2 h | Activity (Mus musculus [2]): 100% | Ki (Adenosine receptor A2a): 1.4 nM | Ki (Adenosine receptor A1): 5.2 nM

Nc1nc(-c2ccccc2)c2c(n1)-c1cc(OCCN3CCOCC3)ccc1C2=O
clearance [3]: 7 mL/min/kg | bioavailability [4]: 61% | Cmax [5]: 2770 nM | Time (Mus musculus [1]): 4 h | half-life [6]: 1.2 h | bioavailability [7]: 55% | clearance [8]: 19 mL/min/kg | Vd [9]: 1 L/kg | Activity (Rattus norvegicus [10]): Dose-dependent effect | ED50 (Rattus norvegicus [10]): 0.3 mg/kg | minimal effective dose (Rattus norvegicus [10]): 1 mg/kg | bioavailability [11]: 18% | clearance [12]: 97 mL/min/kg | half-life [13]: 1.1 h | ED50 (Mus musculus [14]): < 0.1 mg/kg | minimal effective dose (Mus musculus [14]): 0.1 mg/kg | Cmax [15]: 1650 nM | minimal effective dose (Rattus norvegicus [16]): 1 mg/kg | Vd [17]: 2 L/kg | Activity (Rattus norvegicus [18]): Dose-dependent effect | Cmax [19]: 4160 nM | half-life [20]: 5.5 h | Activity (Rattus norvegicus [21]): Dose-dependent effect | minimal effective dose (Rattus norvegicus [21]): 1 mg/kg | Vd [22]: 5 L/kg | Cmax [23]: 1080 nM | Time (Rattus norvegicus [24]): 4 h | minimal effective dose (Mus musculus [25]): 1 mg/kg

Nc1nc(-c2ccccc2)c2c(n1)-c1cc(Cc3ccncc3F)ccc1C2=O
Activity (Mus musculus [2]): 100% | Ki (Adenosine receptor A2a): 0.7 nM | Ki (Adenosine receptor A1): 2.5 nM

Nc1nc(-c2ccccc2)c2c(n1)-c1cc(Cc3cnccc3Cl)ccc1C2=O
Activity (Mus musculus [2]): 100% | Ki (Adenosine receptor A2a): 0.1 nM | Ki (Adenosine receptor A1): 0.5 nM

Nc1nc(-c2ccccc2)c2c(n1)-c1cc(C(F)(F)c3cccnc3)ccc1C2=O
Activity (Mus musculus [2]): <50% | Ki (Adenosine receptor A2a): 1.6 nM | Ki (Adenosine receptor A1): 29.3 nM

Nc1nc(-c2ccccc2)c2c(n1)-c1cc(C(=O)c3cccnc3)ccc1C2=O
Activity (Mus musculus [2]): <50% | Ki (Adenosine receptor A2a): 0.5 nM | Ki (Adenosine receptor A1): 1.8 nM

Nc1nc(-c2ccccc2)c2c(n1)-c1cc(Cc3cncc(F)c3)ccc1C2=O
Activity (Mus musculus [2]): 100% | Ki (Adenosine receptor A2a): 1.3 nM | Ki (Adenosine receptor A1): 6 nM

Nc1nc(-c2ccccc2)c2c(n1)-c1cc(CN3CCCC3)ccc1C2=O
clearance [26]: 56 mL/min/kg | Activity (Rattus norvegicus [27]): Active | clearance [8]: 85 mL/min/kg | Vd [9]: 7 L/kg | clearance [12]: 440 mL/min/kg | ED50 (Mus musculus [14]): 0.2 mg/kg | Vd [22]: 13 L/kg | Vd [28]: 7 L/kg

Nc1nc(-c2ccccc2)c2c(n1)-c1cc(CN3C4CCC3CC4)ccc1C2=O
Ki (Adenosine receptor A2a): 3.1 nM | ED50 (Mus musculus [14]): 1 mg/kg | Ki (Adenosine receptor A1): 223 nM

Nc1nc(-c2ccccc2)c2c(n1)-c1cc(Cc3cccnc3)ccc1C2=O
Time (Mus musculus [1]): 4 h | Ki (Adenosine receptor A2a): 0.3 nM | ED50 (Mus musculus [14]): < 1 mg/kg | Ki (Adenosine receptor A1): 2.4 nM

CC1CC[C@@H](C)N1Cc1ccc2c(c1)-c1nc(N)nc(-c3ccccc3)c1C2=O (mixture of isomers)
Ki (Adenosine receptor A2a): 13.1 nM | ED50 (Mus musculus [14]): 3.2 mg/kg | Ki (Adenosine receptor A1): 37.3 nM

CN1CCN(C(=O)c2ccc3c(c2)-c2nc(N)nc(-c4ccccc4)c2C3=O)CC1
clearance [3]: 15 mL/min/kg | bioavailability [4]: 41% | Cmax [5]: 1460 nM | Time (Mus musculus [1]): 4 h | half-life [6]: 3.6 h | bioavailability [7]: 47% | clearance [8]: 52 mL/min/kg | Vd [9]: 6 L/kg | Activity (Rattus norvegicus [10]): Dose-dependent effect | ED50 (Rattus norvegicus [10]): 0.6 mg/kg | minimal effective dose (Rattus norvegicus [10]): 1 mg/kg | bioavailability [11]: 45% | clearance [12]: 37 mL/min/kg | half-life [13]: 3.8 h | ED50 (Mus musculus [14]): 0.4 mg/kg | minimal effective dose (Mus musculus [14]): 1 mg/kg | Cmax [15]: 968 nM | minimal effective dose (Rattus norvegicus [16]): 1 mg/kg | Vd [17]: 4 L/kg | Activity (Rattus norvegicus [18]): Dose-dependent effect | Cmax [19]: 459 nM | half-life [20]: 4.3 h | Activity (Rattus norvegicus [21]): Dose-dependent effect | minimal effective dose (Rattus norvegicus [21]): 1 mg/kg | Vd [22]: 11 L/kg | Cmax [23]: 1700 nM | minimal effective dose (Mus musculus [25]): 1 mg/kg
